Assay results: ChEMBL document CHEMBL4699432, “Rational design, synthesis and testing of novel tricyclic topoisomerase inhibitors for the treatment of bacterial infections part 1” (RSC Med Chem, 2020)
Values after ≈ are worked out from the molar mass of the structure shown.

System: Staphylococcus aureus
Test: Antibacterial activity against fluoroquinolone and multidrug-resistant Staphylococcus aureus assessed as reduction in bacterial growth by CLSI method based broth microdilution assay
Assay type: functional
Conditions: not given
Procedure, shortened: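 Run to CLSI guidelines by broth microdilution, in triplicate. Growth was read to give the MIC.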

SMILES	MIC90 [µg/mL]
Cc1c(-c2cc(F)c(N)cc2F)ccc2c3ocnc3c(=O)n(C3CC3)c12	0.25 (≈ 0.681 µM)

System: Neisseria gonorrhoeae
Test: Antibacterial activity against Neisseria gonorrhoeae assessed as reduction in bacterial growth by CLSI method based broth microdilution assay
Assay type: functional
Conditions: not given
Procedure, shortened: (§1)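 MIC by broth microdilution following CLSI guidelines for culturing and susceptibility testing; each determination run in triplicate. Agar dilution was used instead only ahead of frequency-of-resistance work.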

SMILES	MIC [µg/mL]
Cc1c(-c2cc(F)c(N)cc2F)ccc2c3ocnc3c(=O)n(C3CC3)c12	0.06 (≈ 0.163 µM)

System: not listed separately
Test: Lipophilicity, logD of the compound at pH 7.4
Assay type: physicochemical
Conditions: buffer

SMILES	logD
Cc1c(-c2ccc3[nH]cnc3c2)ccc2c3ocnc3c(=O)n(C3CC3)c12	3.03
Cc1c(-c2ccc(N)cc2)ccc2c3ocnc3c(=O)n(C3CC3)c12	2.59
Cc1c(-c2ccc3[nH]c(N)nc3c2)ccc2c3ocnc3c(=O)n(C3CC3)c12	2.52
Cc1c(-c2ccc3nonc3c2)ccc2c3ocnc3c(=O)n(C3CC3)c12	3.03
Cc1c(-c2cnc(N)cn2)ccc2c3ocnc3c(=O)n(C3CC3)c12	1.46
Cc1c(-c2cc(F)c(N)cc2F)ccc2c3ocnc3c(=O)n(C3CC3)c12	2.96
Cc1c(-c2cnc(N)nc2)ccc2c3ocnc3c(=O)n(C3CC3)c12	1.32

Next, values leading:

logD	SMILES
3.05	Cc1c(-c2ccc(N)cc2F)ccc2c3ocnc3c(=O)n(C3CC3)c12
2.94	Cc1c(-c2ccc(N)c(C#N)c2)ccc2c3ocnc3c(=O)n(C3CC3)c12
0.75	Cc1c(-c2ccc3c(c2)CNC3)ccc2c3ocnc3c(=O)n(C3CC3)c12
3.29	Cc1c(-c2ccc3[nH]ncc3c2)ccc2c3ocnc3c(=O)n(C3CC3)c12
3.14	Cc1c(-c2cc(F)c(CO)cc2F)ccc2c3ocnc3c(=O)n(C3CC3)c12

System: not listed separately
Test: Thermodynamic solubility of compound at physiological pH
Assay type: physicochemical
Conditions: read-out: Therm_solubility

SMILES	solubility thermodynamic
Cc1c(-c2ccc3[nH]cnc3c2)ccc2c3ocnc3c(=O)n(C3CC3)c12	< 9 µg/mL
Cc1c(-c2cc(F)c(N)cc2F)ccc2c3oc(CN)nc3c(=O)n(C3CC3)c12	36 µg/mL
Cc1c(-c2ccc3[nH]ncc3c2)ccc2c3oc(CN)nc3c(=O)n(C3CC3)c12	10 µg/mL
Cc1c(-c2ccc3[nH]c(N)nc3c2)ccc2c3ocnc3c(=O)n(C3CC3)c12	16 µg/mL
Cc1c(-c2ccc3nonc3c2)ccc2c3ocnc3c(=O)n(C3CC3)c12	< 9 µg/mL
Cc1c(-c2cnc(N)cn2)ccc2c3ocnc3c(=O)n(C3CC3)c12	6.8 µg/mL
Cc1c(-c2cc(F)c(N)cc2F)ccc2c3ocnc3c(=O)n(C3CC3)c12	3 µM
Cc1c(-c2cnc(N)nc2)ccc2c3ocnc3c(=O)n(C3CC3)c12	15 µg/mL

Continued, values first:

solubility thermodynamic	SMILES
1.1 µg/mL	Cc1c(-c2ccc(N)cc2F)ccc2c3ocnc3c(=O)n(C3CC3)c12
209 µg/mL	Cc1c(-c2ccc3c(c2)CNC3)ccc2c3ocnc3c(=O)n(C3CC3)c12
1.1 µg/mL	Cc1c(-c2ccc3[nH]ncc3c2)ccc2c3ocnc3c(=O)n(C3CC3)c12
1.9 µg/mL	Cc1c(-c2cc(F)c(CO)cc2F)ccc2c3ocnc3c(=O)n(C3CC3)c12

System: Staphylococcus aureus
Test: Antibacterial activity against Staphylococcus aureus ATCC 29213 assessed as reduction in bacterial growth by CLSI method based broth microdilution assay
Assay type: functional
Conditions: not given

SMILES	MIC [µg/mL]
Cc1c(-c2ccc3[nH]cnc3c2)ccc2c3ocnc3c(=O)n(C3CC3)c12	0.25 (≈ 0.701 µM)
Cc1c(-c2cc(F)c(N)cc2F)ccc2c3oc(CN)nc3c(=O)n(C3CC3)c12	0.06 (≈ 0.151 µM)
Cc1c(-c2ccc(N)cc2)ccc2c3ocnc3c(=O)n(C3CC3)c12	0.5 (≈ 1.51 µM)
Cc1c(-c2ccc3[nH]ncc3c2)ccc2c3oc(CN)nc3c(=O)n(C3CC3)c12	0.06 (≈ 0.156 µM)
Cc1c(-c2ccc3[nH]c(N)nc3c2)ccc2c3ocnc3c(=O)n(C3CC3)c12	0.25 (≈ 0.673 µM)
Cc1c(-c2ccc3nonc3c2)ccc2c3ocnc3c(=O)n(C3CC3)c12	0.25 (≈ 0.698 µM)
Cc1c(-c2cnc(N)cn2)ccc2c3ocnc3c(=O)n(C3CC3)c12	64 (≈ 192 µM)
Cc1c(-c2cc(F)c(N)cc2F)ccc2c3ocnc3c(=O)n(C3CC3)c12	0.03 (≈ 0.0817 µM)
Cc1c(-c2cnc(N)nc2)ccc2c3ocnc3c(=O)n(C3CC3)c12	1 (≈ 3 µM)

Second part, the compound after the results:

MIC [µg/mL]	SMILES
0.12 (≈ 0.343 µM)	Cc1c(-c2ccc(N)cc2F)ccc2c3ocnc3c(=O)n(C3CC3)c12
0.06 (≈ 0.168 µM)	Cc1c(-c2ccc(N)c(C#N)c2)ccc2c3ocnc3c(=O)n(C3CC3)c12
0.12 (≈ 0.336 µM)	Cc1c(-c2ccc3c(c2)CNC3)ccc2c3ocnc3c(=O)n(C3CC3)c12
0.004 (≈ 0.0112 µM)	Cc1c(-c2ccc3[nH]ncc3c2)ccc2c3ocnc3c(=O)n(C3CC3)c12
0.06 (≈ 0.157 µM)	Cc1c(-c2cc(F)c(CO)cc2F)ccc2c3ocnc3c(=O)n(C3CC3)c12

System: Streptococcus pneumoniae
Test: Antibacterial activity against Streptococcus pneumoniae ATCC 49619 assessed as reduction in bacterial growth by CLSI method based broth microdilution assay
Assay type: functional
Conditions: not given
Procedure, shortened: as §1

SMILES	MIC [µg/mL]
Cc1c(-c2ccc3[nH]cnc3c2)ccc2c3ocnc3c(=O)n(C3CC3)c12	0.25 (≈ 0.701 µM)
Cc1c(-c2ccc(N)cc2)ccc2c3ocnc3c(=O)n(C3CC3)c12	4 (≈ 12.1 µM)
Cc1c(-c2ccc3[nH]c(N)nc3c2)ccc2c3ocnc3c(=O)n(C3CC3)c12	0.25 (≈ 0.673 µM)
Cc1c(-c2ccc3nonc3c2)ccc2c3ocnc3c(=O)n(C3CC3)c12	4 (≈ 11.2 µM)
Cc1c(-c2cnc(N)cn2)ccc2c3ocnc3c(=O)n(C3CC3)c12	> 128
Cc1c(-c2cc(F)c(N)cc2F)ccc2c3ocnc3c(=O)n(C3CC3)c12	1 (≈ 2.72 µM)
Cc1c(-c2cnc(N)nc2)ccc2c3ocnc3c(=O)n(C3CC3)c12	4 (≈ 12 µM)

Other lines, results leading:

MIC [µg/mL]	SMILES
1 (≈ 2.86 µM)	Cc1c(-c2ccc(N)cc2F)ccc2c3ocnc3c(=O)n(C3CC3)c12
0.25 (≈ 0.701 µM)	Cc1c(-c2ccc(N)c(C#N)c2)ccc2c3ocnc3c(=O)n(C3CC3)c12
0.5 (≈ 1.4 µM)	Cc1c(-c2ccc3c(c2)CNC3)ccc2c3ocnc3c(=O)n(C3CC3)c12
0.5 (≈ 1.4 µM)	Cc1c(-c2ccc3[nH]ncc3c2)ccc2c3ocnc3c(=O)n(C3CC3)c12
0.25 (≈ 0.654 µM)	Cc1c(-c2cc(F)c(CO)cc2F)ccc2c3ocnc3c(=O)n(C3CC3)c12

System: not listed separately
Test: Cytotoxicity against human HepG2 cells
Assay type: cell-based
Conditions: not given

SMILES	CC50 [µg/mL]
Cc1c(-c2ccc3[nH]cnc3c2)ccc2c3ocnc3c(=O)n(C3CC3)c12	> 16
Cc1c(-c2cc(F)c(N)cc2F)ccc2c3oc(CN)nc3c(=O)n(C3CC3)c12	> 64
Cc1c(-c2ccc(N)cc2F)ccc2c3ocnc3c(=O)n(C3CC3)c12	16 (≈ 45.8 µM)
Cc1c(-c2ccc(N)c(C#N)c2)ccc2c3ocnc3c(=O)n(C3CC3)c12	> 4
Cc1c(-c2ccc3c(c2)CNC3)ccc2c3ocnc3c(=O)n(C3CC3)c12	> 64
Cc1c(-c2ccc3[nH]ncc3c2)ccc2c3oc(CN)nc3c(=O)n(C3CC3)c12	32 (≈ 83 µM)
Cc1c(-c2ccc3[nH]c(N)nc3c2)ccc2c3ocnc3c(=O)n(C3CC3)c12	> 32
Cc1c(-c2ccc3nonc3c2)ccc2c3ocnc3c(=O)n(C3CC3)c12	> 32
Cc1c(-c2ccc3[nH]ncc3c2)ccc2c3ocnc3c(=O)n(C3CC3)c12	> 16
Cc1c(-c2cc(F)c(N)cc2F)ccc2c3ocnc3c(=O)n(C3CC3)c12	> 128
Cc1c(-c2cnc(N)nc2)ccc2c3ocnc3c(=O)n(C3CC3)c12	> 32
Cc1c(-c2cc(F)c(CO)cc2F)ccc2c3ocnc3c(=O)n(C3CC3)c12	> 32

System: Staphylococcus aureus
Test: Antibacterial activity against methicillin-resistant Staphylococcus aureus NRS74 assessed as reduction in bacterial growth by CLSI method based broth microdilution assay
Assay type: functional
Conditions: not given

SMILES	MIC [µg/mL]
Cc1c(-c2cc(F)c(N)cc2F)ccc2c3oc(CN)nc3c(=O)n(C3CC3)c12	0.06 (≈ 0.151 µM)
Cc1c(-c2ccc3[nH]ncc3c2)ccc2c3oc(CN)nc3c(=O)n(C3CC3)c12	0.5 (≈ 1.3 µM)
Cc1c(-c2cc(F)c(N)cc2F)ccc2c3ocnc3c(=O)n(C3CC3)c12	0.06 (≈ 0.163 µM)

System: Staphylococcus aureus
Test: Antibacterial activity against methicillin-resistant Staphylococcus aureus VRS8 assessed as reduction in bacterial growth by CLSI method based broth microdilution assay
Assay type: functional
Conditions: not given

SMILES	MIC [µg/mL]
Cc1c(-c2cc(F)c(N)cc2F)ccc2c3oc(CN)nc3c(=O)n(C3CC3)c12	4 (≈ 10.1 µM)
Cc1c(-c2ccc3[nH]ncc3c2)ccc2c3oc(CN)nc3c(=O)n(C3CC3)c12	2 (≈ 5.19 µM)
Cc1c(-c2cc(F)c(N)cc2F)ccc2c3ocnc3c(=O)n(C3CC3)c12	0.5 (≈ 1.36 µM)

Biological target: T1, Cytochrome P450 1A2 (Homo sapiens, UniProt P05177)
T1 sequence (P05177 whole entry): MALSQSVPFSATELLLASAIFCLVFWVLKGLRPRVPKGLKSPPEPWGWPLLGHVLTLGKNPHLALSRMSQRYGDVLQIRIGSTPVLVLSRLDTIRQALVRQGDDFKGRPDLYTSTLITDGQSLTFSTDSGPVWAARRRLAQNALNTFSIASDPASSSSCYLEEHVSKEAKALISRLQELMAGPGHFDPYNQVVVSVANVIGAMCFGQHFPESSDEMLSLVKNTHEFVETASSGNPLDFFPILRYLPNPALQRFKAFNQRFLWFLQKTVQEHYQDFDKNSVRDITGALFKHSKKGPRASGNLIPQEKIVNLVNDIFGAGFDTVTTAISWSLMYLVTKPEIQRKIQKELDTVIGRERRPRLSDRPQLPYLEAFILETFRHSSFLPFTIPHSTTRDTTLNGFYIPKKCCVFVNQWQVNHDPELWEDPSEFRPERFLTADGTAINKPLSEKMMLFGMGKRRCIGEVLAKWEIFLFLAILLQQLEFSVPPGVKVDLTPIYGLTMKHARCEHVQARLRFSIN
Test: Inhibition of CYP1A2 (unknown origin)
Conditions: not given

SMILES	IC50 [µM]
Cc1c(-c2cc(F)c(N)cc2F)ccc2c3oc(CN)nc3c(=O)n(C3CC3)c12	7.5
Cc1c(-c2ccc3[nH]ncc3c2)ccc2c3oc(CN)nc3c(=O)n(C3CC3)c12	12.3
Cc1c(-c2cc(F)c(N)cc2F)ccc2c3ocnc3c(=O)n(C3CC3)c12	> 30

Biological target: Cytochrome P450 2C9 (Homo sapiens, UniProt P11712)
Sequence (P11712 whole entry): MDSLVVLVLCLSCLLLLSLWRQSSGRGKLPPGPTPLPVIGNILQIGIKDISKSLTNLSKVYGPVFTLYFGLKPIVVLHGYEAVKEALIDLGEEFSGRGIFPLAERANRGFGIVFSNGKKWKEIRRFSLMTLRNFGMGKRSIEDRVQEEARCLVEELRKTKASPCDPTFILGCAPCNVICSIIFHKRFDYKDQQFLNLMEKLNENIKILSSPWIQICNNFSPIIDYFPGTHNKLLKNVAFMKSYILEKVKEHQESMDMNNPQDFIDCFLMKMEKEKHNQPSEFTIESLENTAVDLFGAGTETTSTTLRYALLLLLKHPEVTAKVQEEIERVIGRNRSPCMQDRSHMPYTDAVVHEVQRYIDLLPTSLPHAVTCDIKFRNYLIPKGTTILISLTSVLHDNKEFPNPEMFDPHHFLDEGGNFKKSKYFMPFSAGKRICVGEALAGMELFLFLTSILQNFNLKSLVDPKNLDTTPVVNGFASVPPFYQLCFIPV
Test: Inhibition of CYP2C9 (unknown origin)
Conditions: not given

SMILES	IC50 [µM]
Cc1c(-c2cc(F)c(N)cc2F)ccc2c3oc(CN)nc3c(=O)n(C3CC3)c12	0.3
Cc1c(-c2ccc3[nH]ncc3c2)ccc2c3oc(CN)nc3c(=O)n(C3CC3)c12	0.2
Cc1c(-c2cc(F)c(N)cc2F)ccc2c3ocnc3c(=O)n(C3CC3)c12	> 30

Biological target: Cytochrome P450 2C19 (Homo sapiens, UniProt P33261)
Sequence (P33261 whole entry): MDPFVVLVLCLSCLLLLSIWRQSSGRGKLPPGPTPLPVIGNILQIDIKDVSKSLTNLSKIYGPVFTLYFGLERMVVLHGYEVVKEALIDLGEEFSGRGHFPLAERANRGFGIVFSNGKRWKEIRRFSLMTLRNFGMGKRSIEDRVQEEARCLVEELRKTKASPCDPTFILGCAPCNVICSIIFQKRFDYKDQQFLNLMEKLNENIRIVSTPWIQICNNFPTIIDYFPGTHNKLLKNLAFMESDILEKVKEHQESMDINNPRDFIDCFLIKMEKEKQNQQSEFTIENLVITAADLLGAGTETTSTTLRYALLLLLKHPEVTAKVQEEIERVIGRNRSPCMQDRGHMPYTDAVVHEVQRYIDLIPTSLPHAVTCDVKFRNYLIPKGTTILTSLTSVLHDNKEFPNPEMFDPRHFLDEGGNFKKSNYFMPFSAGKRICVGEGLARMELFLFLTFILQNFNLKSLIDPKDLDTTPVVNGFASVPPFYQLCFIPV
Test: Inhibition of CYP2C19 (unknown origin)
Conditions: not given

SMILES	IC50 [µM]
Cc1c(-c2cc(F)c(N)cc2F)ccc2c3oc(CN)nc3c(=O)n(C3CC3)c12	0.5
Cc1c(-c2ccc3[nH]ncc3c2)ccc2c3oc(CN)nc3c(=O)n(C3CC3)c12	0.8
Cc1c(-c2cc(F)c(N)cc2F)ccc2c3ocnc3c(=O)n(C3CC3)c12	> 30

Biological target: Cytochrome P450 3A4 (Homo sapiens, UniProt P08684)
Sequence (P08684 whole entry): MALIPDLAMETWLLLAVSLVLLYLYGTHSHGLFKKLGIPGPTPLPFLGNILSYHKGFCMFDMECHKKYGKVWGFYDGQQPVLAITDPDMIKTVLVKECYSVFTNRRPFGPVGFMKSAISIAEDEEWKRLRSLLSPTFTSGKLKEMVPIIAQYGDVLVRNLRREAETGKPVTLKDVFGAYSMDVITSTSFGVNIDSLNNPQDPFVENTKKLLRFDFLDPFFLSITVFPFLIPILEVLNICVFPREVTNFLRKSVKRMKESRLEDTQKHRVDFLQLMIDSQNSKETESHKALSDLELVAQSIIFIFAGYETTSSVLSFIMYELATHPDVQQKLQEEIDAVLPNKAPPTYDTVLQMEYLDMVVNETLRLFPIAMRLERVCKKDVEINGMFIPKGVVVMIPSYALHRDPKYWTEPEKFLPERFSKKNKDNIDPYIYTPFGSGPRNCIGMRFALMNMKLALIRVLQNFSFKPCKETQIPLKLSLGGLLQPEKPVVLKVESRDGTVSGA
Test: Inhibition of CYP3A4 (unknown origin)
Conditions: not given

SMILES	IC50 [µM]
Cc1c(-c2cc(F)c(N)cc2F)ccc2c3oc(CN)nc3c(=O)n(C3CC3)c12	12.9
Cc1c(-c2ccc3[nH]ncc3c2)ccc2c3oc(CN)nc3c(=O)n(C3CC3)c12	1.3
Cc1c(-c2cc(F)c(N)cc2F)ccc2c3ocnc3c(=O)n(C3CC3)c12	> 30

Biological target: Cytochrome P450 2D6 (Homo sapiens, UniProt P10635)
Sequence (P10635 whole entry): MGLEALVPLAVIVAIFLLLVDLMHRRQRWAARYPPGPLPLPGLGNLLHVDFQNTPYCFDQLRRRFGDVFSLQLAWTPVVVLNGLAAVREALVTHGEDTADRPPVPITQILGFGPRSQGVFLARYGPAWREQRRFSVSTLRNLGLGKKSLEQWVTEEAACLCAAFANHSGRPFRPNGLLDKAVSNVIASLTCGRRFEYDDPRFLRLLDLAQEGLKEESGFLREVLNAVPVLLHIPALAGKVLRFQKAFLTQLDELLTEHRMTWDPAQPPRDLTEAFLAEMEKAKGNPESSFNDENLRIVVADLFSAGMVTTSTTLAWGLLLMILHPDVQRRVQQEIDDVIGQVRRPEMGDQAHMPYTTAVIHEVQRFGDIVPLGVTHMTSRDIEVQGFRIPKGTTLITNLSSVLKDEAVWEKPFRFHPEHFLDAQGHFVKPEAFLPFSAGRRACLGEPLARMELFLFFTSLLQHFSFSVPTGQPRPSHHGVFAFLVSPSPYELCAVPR
Test: Inhibition of CYP2D6 (unknown origin)
Conditions: not given

SMILES	IC50 [µM]
Cc1c(-c2cc(F)c(N)cc2F)ccc2c3oc(CN)nc3c(=O)n(C3CC3)c12	11.3
Cc1c(-c2ccc3[nH]ncc3c2)ccc2c3oc(CN)nc3c(=O)n(C3CC3)c12	12.7
Cc1c(-c2cc(F)c(N)cc2F)ccc2c3ocnc3c(=O)n(C3CC3)c12	> 30

Biological target: hERG (KCNH2) (Homo sapiens, UniProt Q12809)
Sequence (Q12809 whole entry): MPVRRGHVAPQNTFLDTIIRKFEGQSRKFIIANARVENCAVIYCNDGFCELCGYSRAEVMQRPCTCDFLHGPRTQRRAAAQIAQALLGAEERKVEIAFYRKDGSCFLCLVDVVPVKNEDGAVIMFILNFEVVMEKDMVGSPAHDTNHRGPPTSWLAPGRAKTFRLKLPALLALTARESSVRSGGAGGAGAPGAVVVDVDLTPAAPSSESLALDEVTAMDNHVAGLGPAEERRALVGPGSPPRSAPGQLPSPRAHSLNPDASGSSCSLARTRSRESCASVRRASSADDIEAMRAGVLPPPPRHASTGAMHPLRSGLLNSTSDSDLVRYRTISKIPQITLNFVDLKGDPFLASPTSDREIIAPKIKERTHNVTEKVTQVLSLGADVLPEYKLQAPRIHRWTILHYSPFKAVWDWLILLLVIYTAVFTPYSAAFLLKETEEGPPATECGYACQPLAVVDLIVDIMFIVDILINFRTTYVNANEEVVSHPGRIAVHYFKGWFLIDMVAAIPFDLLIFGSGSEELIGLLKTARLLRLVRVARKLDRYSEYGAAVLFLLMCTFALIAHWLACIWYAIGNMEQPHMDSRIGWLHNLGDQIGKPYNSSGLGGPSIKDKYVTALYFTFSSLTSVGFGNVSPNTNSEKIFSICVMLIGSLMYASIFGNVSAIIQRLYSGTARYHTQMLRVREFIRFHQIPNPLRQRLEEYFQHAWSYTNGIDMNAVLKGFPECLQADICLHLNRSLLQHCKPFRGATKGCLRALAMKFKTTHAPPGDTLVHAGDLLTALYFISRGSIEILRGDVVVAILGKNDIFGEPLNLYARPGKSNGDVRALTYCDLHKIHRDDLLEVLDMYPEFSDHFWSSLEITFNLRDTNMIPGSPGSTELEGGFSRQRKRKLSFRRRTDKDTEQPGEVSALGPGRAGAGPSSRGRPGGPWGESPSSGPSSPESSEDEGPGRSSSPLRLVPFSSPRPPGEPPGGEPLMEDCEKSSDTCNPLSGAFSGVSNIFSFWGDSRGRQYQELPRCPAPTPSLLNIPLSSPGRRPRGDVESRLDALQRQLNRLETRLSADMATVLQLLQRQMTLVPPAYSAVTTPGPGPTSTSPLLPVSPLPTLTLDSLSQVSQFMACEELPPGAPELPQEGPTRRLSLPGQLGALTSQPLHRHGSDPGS
Test: Inhibition of human ERG at 100 uM relative to control
Conditions: not given

SMILES	inhibition at 100 µM [%]
Cc1c(-c2cc(F)c(N)cc2F)ccc2c3ocnc3c(=O)n(C3CC3)c12	3
